# Rows were chosen to be rich in hits. Some 2.9% of all compounds tested hit in one or more screens of this group.
# E-sel inducer = E-selectin induction in HUVECs, primary screen, imaging, HUVEC, immunofluorescence imaging, single point; P16581; normalized: neutral wells 0, TNF-alpha wells 100; activation, % at 7.58 µM; 260,000 compounds, 0.37% hits; AID 686992, 2013;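 active = mean E-selectin-positive cell signal at least 10% of the positive control, reached in at least 60% of replicates, without over 20% cell loss; inconclusive = no rule given, readout overlaps actives, possibly toxicity-flagged; inactive = the rest, including those meeting only one limit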
#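 Assay system: HUVEC primary endothelial cells. Input: 3,000 HUVEC seeded per well. Doses: one compound dose added by pin transfer. Read-out basis: % PE-positive cells. Benchmarks: TNF-alpha high, DMSO low. Detection: immunofluorescence imaging. Buffer or medium: EGM-2, gelatin.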
# DENV2 CPE = inhibitors of DENV2 cytopathic effect, primary screen, cell-based, plate reader, single concentration. DENV2-infected cells, cytopathic effect rescue. CPE inhibition, % at 9.99 µM. 350,000 compounds, 1.7% hits. AID 651640, 2012; in the data active = CPE inhibition above about 20%, passing the limit was not always enough; inconclusive = no clear call, values can overlap the other calls; tested in BHK-21 cells
# SIRT5 block = SIRT5 desuccinylase inhibitors, primary screen, biochemical, fluorescence imaging, single point, set 5. NAD-dependent protein deacylase sirtuin-5, mitochondrial (Homo sapiens), Q9NXA8. Purified SirT5, succinyl-peptide AMC, trypsin-coupled fluorescence. inhibition, % at 15 µM. 330,000 compounds, 1.1% hits. AID 652115, 2013; in the data active = inhibition above about 15%; inconclusive = no clear call, values can overlap the other calls
# Target sequence (Q9NXA8 whole entry, looked up): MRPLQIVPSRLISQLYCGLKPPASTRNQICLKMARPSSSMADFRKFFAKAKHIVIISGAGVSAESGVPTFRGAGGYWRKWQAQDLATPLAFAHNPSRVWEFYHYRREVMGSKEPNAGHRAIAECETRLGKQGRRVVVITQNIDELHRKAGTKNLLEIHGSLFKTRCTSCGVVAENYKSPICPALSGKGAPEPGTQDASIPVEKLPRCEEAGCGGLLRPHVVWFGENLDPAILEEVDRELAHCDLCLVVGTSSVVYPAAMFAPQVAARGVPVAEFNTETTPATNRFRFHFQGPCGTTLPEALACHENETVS
# Hits are given with their value; 0 = inactive; ? = inconclusive; - = no result given; ! = not active in a repeat.
SMILES,E-sel inducer,DENV2 CPE,SIRT5 block
CN(C)c1ccc(C=c2c3ccccc3n3c2c2c([n+]3C)CCCC2)cc1,68,0,0
O=C(c1cccs1)N1CCN(c2nc3c(F)cc(F)cc3s2)CC1,-,0,18
CC1(C)OC2CCN3C(C(O)COS3(=O)=O)C2O1 (configuration not stated),-,131,-
O=[N+]([O-])c1ccc(O)c(/C=N/Nc2nn[nH]n2)c1,-,0,0
C[C@@H]1CN([C@H](C)CO)C(=O)Cc2cc(NC(=O)c3ccncc3)ccc2O[C@H]1CN(C)C(=O)Nc1ccc(C(F)(F)F)cc1,0,23,0
C/C=C/c1ccc([C@H]2[C@@H](CO)N(C(=O)C3CCC3)[C@@H]2CNC(=O)NC(C)C)cc1,0,80,0
CN(C)Cc1cn(CC[C@@H]2CC[C@@H](N)[C@H](CO)O2)nn1,0,0,0
Cc1cc(Oc2ccc(N)cn2)ccc1Cl,0,0,0
CC(=O)c1cccc(NC(=O)CCS(=O)(=O)c2ccc(Br)s2)c1,0,-,19
O=C(CCS(=O)(=O)c1ccccc1)OCC(=O)N1CCN(S(=O)(=O)c2ccc(Cl)cc2)CC1,0,0,0
Cc1cc(C)n(C(=O)c2ccccc2[N+](=O)[O-])n1,0,0,0
COCCN(CC(=O)Nc1cccc(C)c1C)C(=O)c1ccc(-n2cccn2)cc1,-,0,0
C=CCNC(=O)COc1ccc(Oc2ccccc2)cc1,0,0,0
COc1ccc(C(c2c(C)n(C)n(-c3ccccc3)c2=O)c2c(C)n(C)n(-c3ccccc3)c2=O)cc1,-,0,0
CCN(CC)CCNC(=O)c1cc2c(=O)n(CC)c3ccccc3c2s1,63,0,0
Cc1cc(C[n+]2cc(Br)ccc2N)c2ncccc2c1,-,35,0
O=C(Cc1ccc(NC(=O)C2CCN(C(=O)C3CCC3)CC2)cc1)Nc1cccc(C(=O)N2CCCC2)c1,0,0,0
CCC(=O)Nc1ccc2c(c1)OC[C@@H](C)N(CC1CCOCC1)C[C@H](C)[C@@H](OC)CN(C)C2=O,0,0,0
CCOC(=O)CNC(=O)CSc1nnc(-c2c[nH]c3ccccc23)n1CC,0,0,0
C[C@@H]1CN([C@@H](C)CO)C(=O)CCCn2cc(nn2)CO[C@@H]1CN(C)Cc1ccc(-c2ccccc2)cc1,0,0,0
COc1ccc(S(=O)(=O)N[C@@H]2C=C[C@H](CC(=O)NCCc3ccccc3)O[C@@H]2CO)cc1,0,0,0
O=C(Nc1ccccc1F)N[C@@H]1CC[C@H](CCNC(=O)C2CCCC2)O[C@H]1CO,0,26,0
COc1ccc(/C=C2\N=C(C(C)(C)C)OC2=O)c(OC)c1,-,0,0
O=C(/C=C/c1ccccc1)CC(O)(c1ccccc1)C(F)(F)C(F)F (configuration not stated),-,0,0
N#C[C@H]1[C@H](c2ccccc2C2=CCCCC2)[C@@H](CO)N1S(=O)(=O)c1cccc(F)c1,0,31.2,0
SMILES,E-sel inducer,DENV2 CPE,SIRT5 block
Cc1ccc2nc3n(c(=O)c2c1)-c1cc(Cl)ccc1C(=O)NC3Cc1ccc(O)cc1 (configuration not stated),0,-,-
CCNC(=O)C[C@H]1CC[C@@H]2[C@H](COC[C@@H](O)CN2Cc2ccc(Cl)c(Cl)c2)O1,0,0,0
O=C(C1CCCCC1)N1CC[C@@H]2[C@H]1c1cc(C#Cc3ccc(F)cc3)ccc1N[C@@H]2CO,0,0,0
CO[C@@H]1CN(C)C(=O)c2ccc(NC(=O)c3ccc(F)cc3)cc2OC[C@@H](C)N(C(=O)CN(C)C)C[C@H]1C,0,-,-
COc1ccccc1NS(=O)(=O)c1cc(C(=O)N2CCCC2)ccc1C,0,0,0
C[C@@H]1CN([C@@H](C)CO)C(=O)c2cc(NC(=O)c3ccccc3)ccc2O[C@@H](C)CCCCO[C@@H]1CN(C)Cc1ccccc1,-,35,-
COc1c2ccc(OCC/C(C)=C/C(=O)C=C(C)C)cc2nc2occc12,0,0,-
CC(=O)Nc1ccc(/C(C)=N/NC(=O)c2ccc(CN3CCOCC3)cc2)cc1,0,0,35
CC1Cc2nc(SCC(=O)c3ccccc3)n(Cc3ccccc3)c(=O)c2S1 (configuration not stated),-,0,0
COc1ccc(C#Cc2cnc3c(c2)C(=O)N([C@@H](C)CO)C[C@H](C)[C@H](CN(C)C(C)=O)O3)cc1,0,26,0
COCCn1c(=S)[nH]c2cc(C(=O)NCc3ccccc3)ccc2c1=O,-,0,-
COc1ccc(NC(=O)Nc2ccc3c(c2)C(=O)N([C@H](C)CO)C[C@@H](C)[C@H](CN(C)S(=O)(=O)c2ccccc2)OCCCC[C@H](C)O3)cc1,-,30.1,0
CC(C)CC#Cc1ccc([C@H]2[C@@H](CO)N3CCCCN(S(=O)(=O)c4ccc(F)cc4)C[C@@H]23)cc1,0,0,0
COc1ccccc1N(C(=O)c1snc(C(N)=O)c1N)C(C(=O)NCc1ccccc1)c1ccc(C)o1 (configuration not stated),33,0,0
CCC(C)(C)NC(=O)/C=C/c1ccccc1[N+](=O)[O-],0,0,0
Cc1nc(N(C)C)c2sc(=S)n(-c3ccccc3)c2n1,0,-,0
COc1cccc(C#Cc2cnc3c(c2)C(=O)N([C@H](C)CO)C[C@H](C)[C@H](CN(C)C(C)=O)O3)c1,0,0,0
C[C@@H]1CN([C@@H](C)CO)C(=O)c2cc(Br)cnc2O[C@H]1CN(C)C(=O)c1ccccc1F,0,?,15.1!
C[C@@H]1CN([C@H](C)CO)S(=O)(=O)c2ccc(/C=C/c3ccccc3)cc2O[C@H]1CN(C)C(=O)NC1CCCCC1,-,0,24.6
C[C@@H]1CN([C@H](C)CO)C(=O)c2cc(-c3ccc(C#N)cc3)cnc2O[C@@H]1CN(C)Cc1cncnc1,0,?,0
C/C=C/c1ccc2c(c1)O[C@@H](CN(C)C(=O)c1ccc3c(c1)OCO3)[C@H](C)CN([C@H](C)CO)S2(=O)=O,0,0,0
C[C@@H]1CN([C@@H](C)CO)C(=O)Cc2cc(NC(=O)C3CCCCC3)ccc2O[C@H]1CN(C)Cc1ccc(C(F)(F)F)cc1,0,0,0
C[C@H](CO)N1C[C@H](C)[C@@H](CN(C)C(=O)c2ccc3c(c2)OCO3)Oc2cc(/C=C/c3ccccc3)ccc2S1(=O)=O,0,0,16
COc1ccc(-c2[nH]ncc2CN(C)Cc2cccnc2)c(OC)c1,-,0,0

# Assay outcomes (PubChem)
